Screening results (PubChem)
The list is not random: actives were taken first. Their share in the collection is about 3.8%.
hERG rescue: shields human hERG channel from block by proarrhythmic agents. CHO-hERG, FluxOR thallium flux, dofetilide IC70 present. activation (rescue from dofetilide block), less the hit threshold, % at 10 µM. Q12809. actives 0.51% (n = 310,000);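 active = activation above the mean of controls blocked by dofetilide plus 5 SD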;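 also: thallium influx through hERG after potassium depolarization seen as dye fluorescence rise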
KCNQ1 pot: potentiators or activators of human KCNQ1 potassium channel; CHO-K1 KCNQ1, thallium flux FluxOR fluorescence; stronger effect = higher value; actives 0.35% (n = 310,000); P51787; B-score at 10 µM;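 active = fluorescence ratio B-score, a plate-corrected score, at least three library SD, with initial intensity B-score within 5 SD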
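Assay system: CHO-K1 cells stably expressing KCNQ1. Medium: assay buffer for compound exposure, DMSO matched across wells. Timing: 37 °C overnight plating, 90-min dark dye load, 20-min compound pretreatment. Signal: kinetic FluxOR fluorescence, 10 s baseline plus 110 s post-stimulus.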
Kir21 inh: inhibitors of mouse Kir2.1 inward-rectifier potassium channel; P35561; HEK293-Kir2.1, FluxOR thallium flux fluorescence; stronger effect = lower value; B-score at 10 µM; actives 0.85% (n = 310,000); AID 1672;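 active = fluorescence ratio B-score at or below minus 3 SD of library scores, with starting-brightness B-score within 2 SD, cut at about -4.2 in these data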;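 also: channel flux triggered by added potassium and thallium sulfate stimulus; B-score of peak minus minimum fluorescence over baseline after thallium stimulus; more negative B-score means stronger Kir2.1 block with less thallium influx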
Target sequence (P35561 whole entry, looked up): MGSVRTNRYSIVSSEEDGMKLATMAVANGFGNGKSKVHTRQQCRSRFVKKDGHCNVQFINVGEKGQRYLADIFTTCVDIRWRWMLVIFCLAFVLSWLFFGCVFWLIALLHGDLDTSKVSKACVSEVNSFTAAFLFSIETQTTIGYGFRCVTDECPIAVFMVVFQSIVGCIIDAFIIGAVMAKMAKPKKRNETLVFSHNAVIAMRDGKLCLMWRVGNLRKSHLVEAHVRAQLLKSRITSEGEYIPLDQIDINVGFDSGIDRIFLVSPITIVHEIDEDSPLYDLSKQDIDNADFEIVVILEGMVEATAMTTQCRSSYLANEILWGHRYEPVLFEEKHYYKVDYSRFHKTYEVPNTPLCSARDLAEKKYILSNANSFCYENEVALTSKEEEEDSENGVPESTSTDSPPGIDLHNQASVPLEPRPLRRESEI
KCNK3 inh: human KCNK3 channel inhibition, primary screen; actives 0.84% (n = 340,000); CHO-KCNK3 thallium flux, FluxOR fluorescence; stronger effect = lower value; B-score at 10 µM;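 active = B-score under library mean minus 4 SD, starting fluorescence ratio at most library mean plus 5 SD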;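 also: more negative B-score means stronger inhibition of thallium flux through KCNK3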
KCNQ1 inh: blocks the human KCNQ1 potassium channel. CHO-K1 KCNQ1, FluxOR thallium flux fluorescence; stronger effect = higher value. B-score at 10 µM. actives 1.3% (n = 310,000). AID 2642;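 active = compounds whose thallium flux B-score, printed positive for inhibition, exceeds three library SD while starting fluorescence stays within three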;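 also: channel opened by potassium depolarization with thallium stimulus after 20 min compound exposure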
KCNK9 block: inhibitors of human KCNK9 two-pore domain potassium channel; Q9NPC2; HEK293 KCNK9, FluxOR thallium flux fluorescence; stronger effect = lower value; B-score at 10 µM; actives 1.2% (n = 310,000);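 active = ratio B-score over 3 SD below the library mean, with starting fluorescence within 5 SD of its mean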;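 also: negative B-score means less thallium flux so channel inhibition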
KCNK9 block conf: human KCNK9 inhibitor confirmation; HEK293 KCNK9 cells, FluxOR thallium flux fluorescence; inhibition, % at 10 µM; actives 43% (n = 4,900); shares compounds with KCNK9 block;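 active = thallium signal inhibited by more than 5 SD of the compound-free buffer control wells, on both duplicate plates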
Kir2-1 spec: tests whether KCNK9 modulators also affect mouse Kir2.1 | shares compounds with KCNK9 block | Kir2.1 cells, FluxOR thallium flux fluorescence | inhibition, % at 10 µM | actives 4% (n = 4,900) | AID 492993;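 active = thallium signal drop more than 5 SD beyond the mean of the no-compound control wells, seen in both duplicate plates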;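 also: signal is fluorescence rise after thallium addition divided by baseline fluorescence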
HEK293 Tl ctr: second check of KCNK9 modulator effects in non-induced HEK293 cells; shares compounds with KCNK9 block; FluxOR thallium flux; inhibition, % at 10 µM; actives 40% (n = 4,900); AID 492997;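 active = thallium signal drop beyond 5 SD of the untreated control mean, on both duplicate plates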
Of the large screens only hits and unclear results are named; the others gave an inactive call (follow-up assays come after a bar, where shown).

O=C(NN1C(=O)c2ccccc2C1=O)C1C2CCCCC21 (stereo unspecified)	none | KCNK9 block conf inactive | Kir2-1 spec inactive | HEK293 Tl ctr inactive
CCOc1cc(/C=C2\C(=O)ON=C2C)ccc1OCc1ccccc1	none
CCN(CC)c1ccc(-c2nn3c(-c4n[nH]c5c4CCC5)nnc3s2)cc1	KCNK3 inh -9, KCNK9 block -14 | KCNK9 block conf 44% | Kir2-1 spec inactive | HEK293 Tl ctr 36%
CCOc1ccc(CCNC(=O)C2CCCN(S(C)(=O)=O)C2)cc1OCC (stereo unspecified)	none
Cc1cccnc1Nc1nc(-c2ccccc2)cs1	none | KCNK9 block conf inactive | Kir2-1 spec inactive | HEK293 Tl ctr 26%
Cc1cccc(NC(=O)CN2CCc3cc4c(cc3C2)OCCCO4)c1	none | KCNK9 block conf inactive | Kir2-1 spec inactive | HEK293 Tl ctr inactive
COC(=O)c1cc2sccc2n1Cc1nc(-c2ccc(OC)cc2)oc1C	none
CCN(CC)C(=O)CC(c1ccccc1)c1ccco1 (stereo unspecified)	none
COc1ccc(CC(C)Nc2ccccc2F)cc1 (stereo unspecified)	none
Cc1c(Cl)c([N+](=O)[O-])nn1Cc1ccc(C(=O)N/N=C\c2cccc(Br)c2)o1	KCNK9 block -8.53 | KCNK9 block conf 41.5% | Kir2-1 spec inactive | HEK293 Tl ctr 27.0%
N#Cc1c(NC(=O)C2CC=CCC2C(=O)O)sc2c1CCCCCC2 (stereo unspecified)	none
O=C(Nc1nc2c(s1)CCCC2)c1cc(-c2ccc3c(c2)OCO3)nc2ccccc12	none (no result: KCNK3 inh)
CCOC(=O)N/N=C\c1ccc(-c2cc(Cl)ccc2Cl)o1	KCNK9 block -8.6 | KCNK9 block conf 45% | Kir2-1 spec inactive | HEK293 Tl ctr inactive
O=C(CCC(=O)c1ccc(Oc2ccccc2)cc1)Nc1ccc(Cl)cc1Cl	none | KCNK9 block conf inactive | Kir2-1 spec inactive | HEK293 Tl ctr inactive
Cc1ccc(N2CC(NS(=O)(=O)c3cccnc3)CC2=O)cc1 (stereo unspecified)	none
O=C(COC(=O)c1ccco1)NC1CCCc2ccccc21 (stereo unspecified)	none (no result: hERG rescue, KCNQ1 pot, Kir21 inh, KCNQ1 inh, KCNK9 block)
C=CCn1c(SCCC)nc2sc3c(c2c1=O)CCc1ccccc1-3	none | KCNK9 block conf inactive | Kir2-1 spec inactive | HEK293 Tl ctr inactive
O=C1CC(=O)N(CCc2ccccc2)C(=O)N1CCc1ccccc1	none | KCNK9 block conf inactive | Kir2-1 spec inactive | HEK293 Tl ctr inactive
COc1ccc(C(=O)N/N=C/c2ccc(OC)c(CN3CCN(c4ccc(F)cc4)CC3)c2)cc1	none | KCNK9 block conf inactive | Kir2-1 spec inactive | HEK293 Tl ctr inactive
Cc1c(O)cc2c(c1O)C(=O)CC(c1ccc(O)cc1)O2 (stereo unspecified)	none
COc1ccc(C2=NCC(CSc3nnc(-c4ccc5c(c4)OCO5)o3)S2)cc1 (stereo unspecified)	none | KCNK9 block conf inactive | Kir2-1 spec inactive | HEK293 Tl ctr inactive
COC(=O)c1ccc(COc2ccccc2/C=C(\C#N)C(=O)Nc2c(C)cccc2C)cc1	KCNK9 block -13 | KCNK9 block conf 76% | Kir2-1 spec inactive | HEK293 Tl ctr 34%
N#Cc1nc(Nc2cc(F)cc(F)c2)c2ncn(CC(F)F)c2n1	none (no result: hERG rescue, KCNQ1 pot, Kir21 inh, KCNQ1 inh, KCNK9 block)
Cc1nc(-c2ccc(S(=O)(=O)N3CCN(c4ccccc4)CC3)cc2)co1	none
COc1ccc(C(=O)C2CCCN(C(=O)c3noc4c3CCCC4)C2)c(C)c1 (stereo unspecified)	none | KCNK9 block conf inactive | Kir2-1 spec inactive | HEK293 Tl ctr inactive
O=C(CC(Cc1ccccc1)c1ccco1)NC1CCCCC1 (stereo unspecified)	none
